According to publication PMC11377146 (International Journal for Parasitology: Drugs and Drug …, 2024):
Several values for one entry are separate records, joined by “and”; a condition that tells them apart may be missing. Identical values can stand only once.

Columns and labels:
3D7 parasite line = details: ref Whittell et al., 2011; cited from earlier work
Cytotoxicity = format: cell-based; details: human, Caco-2 cells
Outline: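 Caco-2 cells grown 24 h in EMEM + 10% FBS, 37 °C, 5% CO2. Test compound (10 ng/ml–100 μg/ml, in EMEM with 0.5% DMSO) applied for 24 h. MTT (5 mg/ml stock) added for 4 h, formazan dissolved in 4 mM HCl/0.1% Nonidet P-40 in isopropanol. A590 read, 620 nm reference. Viability relative to untreated wells; CC50 from curve fit.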

[1] = test system: G. duodenalis trophozoite stage; assay: In vitro antigiardial assay; format: cell-based; details: Giardia duodenalis, 48 h, G. duodenalis trophozoites
Outline: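 Log-phase trophozoites grown in modified TYI-S-33 at 37 °C, harvested by chilling on ice, counted. DMSO stocks diluted two-fold serially; 2 × 10^5 trophozoites/well; metronidazole positive control. Incubated 48 h at 37 °C, anaerobic. BacTiter-Glo added, 20 min at 37 °C, luminescence read. Survival = medium-blank-corrected signal vs untreated; triplicates. SI = Caco-2 CC50 / IC50.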

Compound	IC50 (3D7 parasite line)	CC50 at 24 h (Cytotoxicity)	IC50 [1]
Cn1cc2c3ccccc3nc-2c2ccccc21 [isocryptolepine, Isocryptolepine]	665 nM		
Cc1ncc([N+](=O)[O-])n1CCO [Metronidazole, metronidazole]		> 100 µg/mL and > 100 µM	2.01 µg/mL and 11.7 µM
